# From PMC3962999 (The Biochemical journal, 2011)
# pKd: −log10 of the molar value. “And” between values parts separate entries of the source, which are not always exact repeats. Equal entries are not always repeated. Where two headings read alike, the source gives them in different places.
# What was measured:
# [1] = target: T1, phosphatase-like domain of PPIP5K1 (PBD1) (Homo sapiens, UniProt Q6PFW1); assay: Phosphatase assay with phosphatase-like domain of PPIP5K1; assay type: biochemical; settings: for hydrolysis of inositol phosphate: up to 15 h at 37 °C, trace 3H-labelled material (InsP6 also 1 μM)
# T1 sequence (Q6PFW1 382-917): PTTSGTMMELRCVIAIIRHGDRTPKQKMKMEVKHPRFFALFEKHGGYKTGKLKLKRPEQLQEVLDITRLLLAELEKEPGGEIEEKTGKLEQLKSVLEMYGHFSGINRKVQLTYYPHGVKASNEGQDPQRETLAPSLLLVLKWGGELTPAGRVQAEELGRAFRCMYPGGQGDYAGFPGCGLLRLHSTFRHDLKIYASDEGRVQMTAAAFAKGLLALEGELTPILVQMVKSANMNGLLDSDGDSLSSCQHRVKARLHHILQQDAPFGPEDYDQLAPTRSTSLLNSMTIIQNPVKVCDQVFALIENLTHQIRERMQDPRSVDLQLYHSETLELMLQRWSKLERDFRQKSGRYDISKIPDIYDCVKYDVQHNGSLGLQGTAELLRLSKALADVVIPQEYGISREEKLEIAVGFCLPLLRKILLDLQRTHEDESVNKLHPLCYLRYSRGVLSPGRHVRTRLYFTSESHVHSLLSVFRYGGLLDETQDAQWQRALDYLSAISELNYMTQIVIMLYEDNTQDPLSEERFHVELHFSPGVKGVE
# How it was run: (§1)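 Enzyme and 50 mM p-nitrophenyl phosphate were incubated at 37 °C in EDTA-free phosphatase buffer: 5 mM Hepes pH 7.2, 100 mM KCl, 2 mM MgCl₂, 0.5 mg/ml BSA. Reactions were stopped with 1 M NaOH, and p-nitrophenol accumulation was read as absorbance. Phosphatase-like domains were His-tagged constructs made in E. coli with pGro7 chaperones, purified by Ni-NTA then SP cation exchange. hMIPP was recombinant.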
# [2] = target: T2, phosphatase-like domain of PPIP5K2 (PBD2) (Homo sapiens, UniProt O43314); assay: Phosphatase assay with phosphatase-like domain of PPIP5K2; assay type: biochemical; settings: for hydrolysis of inositol phosphate: results not shown
# T2 sequence (O43314 371-901 isoform O43314-2): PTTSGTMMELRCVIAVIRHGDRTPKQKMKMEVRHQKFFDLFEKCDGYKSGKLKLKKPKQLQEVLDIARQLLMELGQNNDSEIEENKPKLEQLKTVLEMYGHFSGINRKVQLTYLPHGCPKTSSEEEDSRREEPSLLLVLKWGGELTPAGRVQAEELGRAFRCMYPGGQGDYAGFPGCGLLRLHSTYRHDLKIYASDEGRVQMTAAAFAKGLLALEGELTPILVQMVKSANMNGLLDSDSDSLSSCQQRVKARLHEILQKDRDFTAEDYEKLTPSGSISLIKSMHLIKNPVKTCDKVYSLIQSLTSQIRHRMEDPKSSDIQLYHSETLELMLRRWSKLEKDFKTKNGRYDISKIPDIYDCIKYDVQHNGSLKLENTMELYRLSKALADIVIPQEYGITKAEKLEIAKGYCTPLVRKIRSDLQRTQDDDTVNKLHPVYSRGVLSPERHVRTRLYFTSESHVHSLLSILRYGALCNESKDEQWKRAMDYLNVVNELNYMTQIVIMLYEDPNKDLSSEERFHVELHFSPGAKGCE
# How it was run: as §1
# PPIP5K1 kinase domain [3] = target: T3, PPIP5K1 kinase domain (Homo sapiens, UniProt Q6PFW1); settings: cited from earlier work
# T3 sequence (Q6PFW1 1-387 limits assumed): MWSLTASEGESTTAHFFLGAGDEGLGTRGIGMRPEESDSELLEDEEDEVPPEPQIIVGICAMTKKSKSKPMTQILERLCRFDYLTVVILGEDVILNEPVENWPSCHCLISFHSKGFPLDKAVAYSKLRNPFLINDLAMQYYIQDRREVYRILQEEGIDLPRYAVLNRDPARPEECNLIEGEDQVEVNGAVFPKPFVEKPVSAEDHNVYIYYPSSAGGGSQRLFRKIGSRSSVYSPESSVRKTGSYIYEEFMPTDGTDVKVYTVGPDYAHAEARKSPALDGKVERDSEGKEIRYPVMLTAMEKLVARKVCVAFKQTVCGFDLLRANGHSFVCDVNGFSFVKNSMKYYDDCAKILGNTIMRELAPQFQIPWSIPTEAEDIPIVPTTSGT
# [4] = test system: full-length recombinant human PPIP5K1; settings: in vitro; cited from earlier work
# PPIP5K1 kinase domain [5] = target: T3, PPIP5K1 kinase domain; assay: Kinase assay with PPIP5K1 kinase domain; assay type: biochemical; settings: ratio of kcat/Km, this study
# PBD2 = target: T4, PBD2 (Homo sapiens, UniProt O43314); assay: PEG precipitation [3H]InsP6 binding assay
# T4 sequence (O43314 371-901 isoform O43314-2): T2 sequence (O43314 371-901 isoform O43314-2)
# How it was run: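 PBD2 (32 μg) was incubated 20 min at 4 °C in 25 mM Hepes pH 7.2 containing 5 mg/ml γ-globulin, 100 mM KCl, 1 mM EDTA and 1 mM DTT. Each tube held ~15000 d.p.m. [³H]InsP₆ plus increasing unlabelled InsP₆ or C₈-PtdIns(3,4,5)P₃. Ice-cold 30 % PEG was added, samples were held 10 min at 0–4 °C and centrifuged at 10 000 g. Washed pellets were counted, and Kd and Bmax came from the saturation binding plot.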
# NIH 3T3 cells = assay: Confocal immunofluorescence of FLAG-PPIP5K1 translocation to the plasma membrane; assay type: cell-based
# How it was run: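 NIH 3T3 cells on glass-bottom dishes were transfected 24 h after seeding with full-length FLAG-tagged human PPIP5K1 (Lipofectamine 2000). The next day they were serum-starved 3 h, then given PDGF. Cells were fixed in 3 % paraformaldehyde/4 % sucrose (15 min, 23 °C), permeabilized with 0.2 % Triton X-100, and blocked. Staining used anti-FLAG (2 h, 37 °C), Alexa 488 secondary and DAPI. Confocal ×63 line intensity profiles gave plasma membrane/cytoplasm pixel intensity ratios.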
# GRP-1 PH domain [6] = target: T5, GRP-1 PH domain (Mus musculus, UniProt O08967); settings: read-out: Kd, values published by others; same technique; cited from earlier work
# T5 sequence (O08967 264-380 limits assumed): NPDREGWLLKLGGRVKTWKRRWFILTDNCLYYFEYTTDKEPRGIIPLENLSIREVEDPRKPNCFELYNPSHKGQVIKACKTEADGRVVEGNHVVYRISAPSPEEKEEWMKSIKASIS
# GRP-1 PH domain [7] = target: T5, GRP-1 PH domain; assay: SPR equilibrium binding to immobilized lipid vesicles, GRP-1 PH domain
# How it was run: (§2)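 Large unilamellar vesicles (PtdCho/PtdE/test phosphoinositide 77:20:3) were captured on an L1 chip to 5000 RU. Signals were corrected against phosphoinositide-free vesicles. Kd came from nonlinear fitting of Req = Rmax/(1+Kd/C). Concentrations were: GRP-1 PH domain 2.5–125 nM; PBD1 on PtdIns(3,4,5)P₃ 5–150 nM; bisphosphate vesicles 75–1900 nM.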
# PBD1 (PPIP5K1) = target: T6, PBD1 (PPIP5K1) (Homo sapiens, UniProt Q6PFW1); assay: SPR equilibrium binding to immobilized lipid vesicles, PBD1; settings: for binding to PBD1: SPR, in words
# T6 sequence (Q6PFW1 382-917): T1 sequence (Q6PFW1 382-917)
# How it was run: as §2
# PBD2 (PPIP5K2) = target: T7, PBD2 (PPIP5K2) (Homo sapiens, UniProt O43314); assay: SPR equilibrium binding to immobilized lipid vesicles, PBD2; settings: for binding to PBD2: SPR, in words
# T7 sequence (O43314 371-901 isoform O43314-2): T2 sequence (O43314 371-901 isoform O43314-2)
# How it was run: as §2
# hMIPP = target: T8, hMIPP (Homo sapiens, UniProt Q9UNW1); assay: Hydrolysis of p-nitrophenyl phosphate by hMIPP; assay type: biochemical; settings: 50 mM p-nitrophenyl phosphate, 90 ug hMIPP
# T8 sequence (Q9UNW1 31-487): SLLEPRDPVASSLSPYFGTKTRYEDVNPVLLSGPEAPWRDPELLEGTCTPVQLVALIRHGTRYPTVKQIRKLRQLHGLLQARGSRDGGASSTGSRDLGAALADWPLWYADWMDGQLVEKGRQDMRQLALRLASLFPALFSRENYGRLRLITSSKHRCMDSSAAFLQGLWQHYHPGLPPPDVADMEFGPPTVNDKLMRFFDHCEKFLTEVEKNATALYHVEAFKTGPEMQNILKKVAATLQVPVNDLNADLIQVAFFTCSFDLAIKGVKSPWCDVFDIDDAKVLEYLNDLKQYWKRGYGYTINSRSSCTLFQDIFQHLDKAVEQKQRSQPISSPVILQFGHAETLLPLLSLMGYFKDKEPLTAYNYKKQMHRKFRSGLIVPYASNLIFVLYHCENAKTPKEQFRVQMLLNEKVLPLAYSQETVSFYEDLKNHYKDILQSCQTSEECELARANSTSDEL
# How it was run: as §1
# [8] = Stability of InsP8 through acid-quench, neutralization and HPLC; assay type: physicochemical; settings: HPLC-purified [3H]InsP8
molecule,measurement,setting,value
O=P(O)(O)OC1[C@@H](OP(=O)(O)O)[C@@H](OP(=O)(O)O)C(OP(=O)(O)OP(=O)(O)O)[C@H](OP(=O)(O)O)[C@H]1OP(=O)(O)O (some centres unmarked) [1/3-PP-InsP5],hydrolysis of inositol phosphate,[1],none of these polyphosphates were hydrolysed
same,hydrolysis of inositol phosphate,[2],Identical results
O=P(O)(O)OC1[C@@H](OP(=O)(O)O)[C@H](OP(=O)(O)O)C(OP(=O)(O)OP(=O)(O)O)[C@H](OP(=O)(O)O)[C@H]1OP(=O)(O)O (some centres unmarked) [5-PP-InsP5],catalytic specificity for 5-PP-InsP5 relative to InsP6,PPIP5K1 kinase domain [3],2.5 fold
same,hydrolysis of inositol phosphate,[1],none of these polyphosphates were hydrolysed
same,dephosphorylation by full-length PPIP5K1,[4],does not de-phosphorylate
same,catalytic preference for 5-PP-InsP5 over InsP6,PPIP5K1 kinase domain [5],80 fold
same,hydrolysis of inositol phosphate,[2],Identical results
"CCCCCCCC(=O)OC[C@H](COP(=O)(O)OC1[C@H](O)[C@H](OP(=O)(O)O)C(OP(=O)(O)O)[C@H](OP(=O)(O)O)[C@H]1O)OC(=O)CCCCCCC (some centres unmarked) [C8 soluble analogue of PtdIns(3,4,5)P3, C8-PtdIns(3,4,5)P3, reference compound]",hydrolysis of the lipid (phosphate release),"[1]; PBD1 35 μg/ml, 24 h at 37 °C, 1 mM lipid",unable to detect any hydrolysis
same,potency relative to InsP6 at displacing [3H]InsP6,PBD2; PEG-precipitation assay,2- to 3 fold
"O=P(O)(O)OC1[C@@H](OP(=O)(O)O)[C@H](OP(=O)(O)O)C(O)[C@H](OP(=O)(O)O)[C@H]1OP(=O)(O)O (some centres unmarked) [Ins(1,3,4,5,6)P5]",dephosphorylation by full-length PPIP5K1,[4],does not de-phosphorylate
O=P(O)(O)O[C@H]1[C@H](OP(=O)(O)O)[C@@H](OP(=O)(O)O)[C@H](OP(=O)(O)O)[C@@H](OP(=O)(O)O)[C@H]1OP(=O)(O)O [InsP6],hydrolysis of inositol phosphate,[1],none of these polyphosphates were hydrolysed
same,dephosphorylation by full-length PPIP5K1,[4],does not de-phosphorylate
same,Bmax,PBD2; InsP6 binding to PBD2,0.6 mol/mol of protein
same,pKd,"PBD2; saturation binding plot, 4 °C",6.22 and 6.24
same,hydrolysis of inositol phosphate,[2],Identical results
"O=c1cc(N2CCOCC2)oc2c(-c3ccccc3)cccc12 [LY294002, reference compound]",PDGF-induced translocation of PPIP5K1,NIH 3T3 cells; 15 min pre-treatment with 100 μM LY294002 before 50 ng/ml PDGF for 5 min,largely prevented
"CCCCC/C=C\C/C=C\C/C=C\C/C=C\CCCC(=O)O[C@H](COC(=O)CCCCCCCCCCCCCCCCC)COP(=O)(O)O[C@H]1[C@H](O)[C@@H](OP(=O)(O)O)[C@H](OP(=O)(O)O)[C@@H](OP(=O)(O)O)[C@H]1O [PtdIns(3,4,5)P3]",pKd,GRP-1 PH domain [6],6.77 to 7.55
same,pKd,GRP-1 PH domain [7],7.23
same,pKd,PBD1 (PPIP5K1),7.02
same,pKd,PBD2 (PPIP5K2),6.15
"O=P(O)(O)OC1C(OP(=O)(O)O)C(OP(=O)(O)OP(=O)(O)O)C(OP(=O)(O)O)C(OP(=O)(O)OP(=O)(O)O)C1OP(=O)(O)O (centres unmarked) [[PP]2-InsP4, 1/3,5-[PP]2-InsP4]",hydrolysis of inositol phosphate,[1],none of these polyphosphates were hydrolysed
same,dephosphorylation by full-length PPIP5K1,[4],does not de-phosphorylate
same,hydrolysis of inositol phosphate,[2],Identical results
"O=[N+]([O-])c1ccc(OP(=O)(O)O)cc1 [p-nitrophenyl phosphate, reference compound]",hydrolysis of p-nitrophenyl phosphate,"[1]; 50 mM p-nitrophenyl phosphate, 90 μg PBD1",no activity
same,rate of p-nitrophenyl phosphate hydrolysis,hMIPP,approx. 10 nM/mg of protein per min
same,hydrolysis of p-nitrophenyl phosphate,"[2]; 50 mM p-nitrophenyl phosphate, 90 μg PBD2",no activity
InsP8,hydrolysis of inositol phosphate,[1],none of these polyphosphates were hydrolysed
same,"dephosphorylation after acid-quench, neutralization and HPLC",[8],did not detect any dephosphorylation
same,"recovery after acid-quench, neutralization and HPLC",[8],> 85%
same,hydrolysis of inositol phosphate,[2],Identical results
PDGF,proportion of PPIP5K1 at the plasma membrane,"NIH 3T3 cells; 50 ng/ml PDGF, 5 min",significant increase
Ptd3P,binding to PBD1,PBD1 (PPIP5K1),did not bind
same,binding to PBD2,PBD2 (PPIP5K2),did not bind
Ptd4P,binding to PBD1,PBD1 (PPIP5K1),did not bind
same,binding to PBD2,PBD2 (PPIP5K2),did not bind
Ptd5P,binding to PBD1,PBD1 (PPIP5K1),did not bind
same,binding to PBD2,PBD2 (PPIP5K2),did not bind
"PtdIns(3,4)P2","affinity relative to PtdIns(3,4,5)P3 (fold lower)",PBD1 (PPIP5K1); PBD1,approx. 6 fold
same,binding to PBD1,PBD1 (PPIP5K1),significantly weaker ligands
"PtdIns(3,5)P2",binding to PBD1,PBD1 (PPIP5K1),no significant binding
same,binding to PBD2,PBD2 (PPIP5K2),did not bind
